Laboratory results taken from ChEMBL document CHEMBL4138275, “Taccalonolide Microtubule Stabilizers Generated Using Semisynthesis Define the Effects of Mono Acyloxy Moieties at C-7 or C-15 and Disubstitutions at C-7 and C-25” (J Nat Prod, 2018).
Calls of active or inactive are those of the source. The calls are words filed in the database; no cut-off is given here.

Key:
HeLa [1] = assay: Antiproliferative activity against human HeLa cells after 48 hrs by sulforhodamine B assay; format: functional, cell-based
Summary of the method: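 HeLa cells (STR-validated) grown in BME with 10% FBS and gentamycin, seeded 2500/well, left to adhere overnight, then exposed to compounds for 48 h. Cell density read by sulforhodamine B staining. IC50 is the concentration giving 50% inhibition of cell density versus vehicle, fitted by nonlinear regression. Mean of 3 or 4 experiments, each in triplicate, ±SD.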

HeLa [2] = assay: Induction of microtubule stabilization in human HeLa cells assessed as formation of multiple aberrant mitotic spindle at 5 times IC50 after 18 hrs by indirect immunofluorescence assay; format: cell-based
Summary of the method: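 HeLa cells treated for 18 h at 5-fold each compound's own antiproliferative IC50, with EtOH as vehicle control. Mitotic and interphase microtubules stained by indirect immunofluorescence with a β-tubulin antibody and viewed by fluorescence microscopy.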

SMILES | IC50 (HeLa [1]) | Activity (HeLa [2])
CC(=O)O[C@H]1[C@H]2[C@H]([C@@H]3[C@@H](O)[C@@H]4[C@H]([C@H](C)[C@H]5O[C@]56OC(=O)[C@@](C)(OC(=O)c5ccc7c(c5)C(=O)c5ccccc5C7=O)[C@]46C)[C@@]3(C)[C@H]1OC(C)=O)[C@@H](OC(=O)c1ccc3c(c1)C(=O)c1ccccc1C3=O)C(=O)[C@H]1C[C@@H]3O[C@@H]3[C@H](OC(C)=O)[C@]21C | 3 µM | –
CC(=O)O[C@@H]1[C@H]2[C@H]3[C@H]([C@H](OC(C)=O)[C@H](OC(C)=O)[C@]2(C)[C@@H]2[C@@H]1[C@]1(C)C(=C[C@H]2C)OC(=O)[C@@]1(C)O)[C@]1(C)[C@H](C[C@@H]2O[C@@H]2[C@@H]1OC(C)=O)C(=O)[C@@H]3O [TACCALONOLIDE A] | 5.4 µM | –
CC(=O)O[C@H]1[C@H]2[C@H]([C@@H]3[C@@H](O)[C@@H]4[C@H]([C@H](C)C=C5OC(=O)[C@@](C)(OC(=O)c6ccc7c(c6)C(=O)c6ccccc6C7=O)[C@@]54C)[C@@]3(C)[C@H]1OC(C)=O)[C@@H](OC(=O)c1ccc3c(c1)C(=O)c1ccccc1C3=O)C(=O)[C@H]1C[C@@H]3O[C@@H]3[C@H](OC(C)=O)[C@]21C | > 20 µM | –
CC(=O)O[C@H]1[C@H]2[C@H]([C@@H]3[C@@H](O)[C@@H]4[C@H]([C@H](C)[C@H]5O[C@]56OC(=O)[C@@](C)(O)[C@]46C)[C@@]3(C)[C@H]1OC(C)=O)[C@@H](OC(=O)c1ccc3c(c1)C(=O)c1ccccc1C3=O)C(=O)[C@H]1C[C@@H]3O[C@@H]3[C@H](OC(C)=O)[C@]21C | 0.022 µM | –
CC(=O)O[C@H]1[C@H]2[C@H]([C@@H]3[C@@H](O)[C@@H]4[C@H]([C@H](C)[C@H]5O[C@]56OC(=O)[C@@](C)(OC(=O)C(C)C)[C@]46C)[C@@]3(C)[C@H]1OC(C)=O)[C@@H](OC(=O)C(C)C)C(=O)[C@H]1C[C@@H]3O[C@@H]3[C@H](OC(C)=O)[C@]21C | 0.79 µM | Active
CC(=O)O[C@H]1[C@H]2[C@H]([C@@H]3[C@@H](O)[C@@H]4[C@H]([C@H](C)C=C5OC(=O)[C@@](C)(OC(=O)C6CC6)[C@@]54C)[C@@]3(C)[C@H]1OC(C)=O)[C@@H](OC(=O)C1CC1)C(=O)[C@H]1C[C@@H]3O[C@@H]3[C@H](OC(C)=O)[C@]21C | > 20 µM | –
CC(=O)O[C@H]1[C@H]2[C@H]([C@@H]3[C@@H](O)[C@@H]4[C@H]([C@H](C)C=C5OC(=O)[C@@](C)(O)[C@@]54C)[C@@]3(C)[C@H]1OC(C)=O)[C@@H](OC(=O)c1ccc3c(c1)C(=O)c1ccccc1C3=O)C(=O)[C@H]1C[C@@H]3O[C@@H]3[C@H](OC(C)=O)[C@]21C | 3.4 µM | –
CC(=O)O[C@H]1[C@H]2[C@H]([C@@H]3[C@@H](OC(=O)c4ccc5c(c4)C(=O)c4ccccc4C5=O)[C@@H]4[C@H]([C@H](C)[C@H]5O[C@]56OC(=O)[C@@](C)(O)[C@]46C)[C@@]3(C)[C@H]1OC(C)=O)[C@@H](O)C(=O)[C@H]1C[C@@H]3O[C@@H]3[C@H](OC(C)=O)[C@]21C | 0.038 µM | –

The next lines start with results.

IC50 (HeLa [1]) | SMILES | Activity (HeLa [2])
> 20 µM | CC(=O)O[C@H]1[C@H]2[C@H]([C@@H]3[C@@H](OC(=O)C4CC4)[C@@H]4[C@H]([C@H](C)C=C5OC(=O)[C@@](C)(O)[C@@]54C)[C@@]3(C)[C@H]1OC(C)=O)[C@@H](O)C(=O)[C@H]1C[C@@H]3O[C@@H]3[C@H](OC(C)=O)[C@]21C | –
> 20 µM | CC(=O)O[C@H]1[C@H]2[C@H]([C@@H]3[C@@H](O)[C@@H]4[C@H]([C@H](C)C=C5OC(=O)[C@@](C)(OC(=O)C(C)C)[C@@]54C)[C@@]3(C)[C@H]1OC(C)=O)[C@@H](OC(=O)C(C)C)C(=O)[C@H]1C[C@@H]3O[C@@H]3[C@H](OC(C)=O)[C@]21C | –
1.5 µM | CC(=O)O[C@H]1[C@H]2[C@H]([C@@H]3[C@@H](OC(=O)CC(C)C)[C@@H]4[C@H]([C@H](C)C=C5OC(=O)[C@@](C)(O)[C@@]54C)[C@@]3(C)[C@H]1OC(C)=O)[C@@H](O)C(=O)[C@H]1C[C@@H]3O[C@@H]3[C@H](OC(C)=O)[C@]21C | –
10 µM | CC(=O)O[C@H]1[C@H]2[C@H]([C@@H]3[C@@H](O)[C@@H]4[C@H]([C@H](C)C=C5OC(=O)[C@@](C)(O)[C@@]54C)[C@@]3(C)[C@H]1OC(C)=O)[C@@H](OC(=O)C(C)(C)C)C(=O)[C@H]1C[C@@H]3O[C@@H]3[C@H](OC(C)=O)[C@]21C | –
7.1 µM | CC(=O)O[C@H]1[C@H]2[C@H]([C@@H]3[C@@H](OC(=O)c4ccc5c(c4)C(=O)c4ccccc4C5=O)[C@@H]4[C@H]([C@H](C)C=C5OC(=O)[C@@](C)(O)[C@@]54C)[C@@]3(C)[C@H]1OC(C)=O)[C@@H](O)C(=O)[C@H]1C[C@@H]3O[C@@H]3[C@H](OC(C)=O)[C@]21C | –
> 20 µM | CC(=O)O[C@H]1[C@H]2[C@H]([C@@H]3[C@@H](O)[C@@H]4[C@H]([C@H](C)C=C5OC(=O)[C@@](C)(OC(=O)CC(C)C)[C@@]54C)[C@@]3(C)[C@H]1OC(C)=O)[C@@H](OC(=O)CC(C)C)C(=O)[C@H]1C[C@@H]3O[C@@H]3[C@H](OC(C)=O)[C@]21C | –
> 20 µM | CC(=O)O[C@H]1[C@H]2[C@H]([C@@H]3[C@@H](OC=O)[C@@H]4[C@H]([C@H](C)C=C5OC(=O)[C@@](C)(O)[C@@]54C)[C@@]3(C)[C@H]1OC(C)=O)[C@@H](O)C(=O)[C@H]1C[C@@H]3O[C@@H]3[C@H](OC(C)=O)[C@]21C | –
> 20 µM | CC(=O)O[C@H]1[C@H]2[C@H]([C@@H]3[C@@H](O)[C@@H]4[C@H]([C@H](C)C=C5OC(=O)[C@@](C)(O)[C@@]54C)[C@@]3(C)[C@H]1OC(C)=O)[C@@H](OC(=O)CC(C)C)C(=O)[C@H]1C[C@@H]3O[C@@H]3[C@H](OC(C)=O)[C@]21C | –
2.4 µM | CC(=O)O[C@H]1[C@H]2[C@H]([C@@H]3[C@@H](OC(=O)C(C)(C)C)[C@@H]4[C@H]([C@H](C)C=C5OC(=O)[C@@](C)(O)[C@@]54C)[C@@]3(C)[C@H]1OC(C)=O)[C@@H](O)C(=O)[C@H]1C[C@@H]3O[C@@H]3[C@H](OC(C)=O)[C@]21C | –
4.7 µM | CC(=O)O[C@H]1[C@H]2[C@H]([C@@H]3[C@@H](O)[C@@H]4[C@H]([C@H](C)C=C5OC(=O)[C@@](C)(O)[C@@]54C)[C@@]3(C)[C@H]1OC(C)=O)[C@@H](OC(=O)C(C)C)C(=O)[C@H]1C[C@@H]3O[C@@H]3[C@H](OC(C)=O)[C@]21C | –
> 20 µM | CC(=O)O[C@H]1[C@H]2[C@H]([C@@H]3[C@@H](OC(=O)C(C)C)[C@@H]4[C@H]([C@H](C)C=C5OC(=O)[C@@](C)(O)[C@@]54C)[C@@]3(C)[C@H]1OC(C)=O)[C@@H](O)C(=O)[C@H]1C[C@@H]3O[C@@H]3[C@H](OC(C)=O)[C@]21C | –
